The results in this text go back to ChEMBL document CHEMBL1155161, “Effects of the translocation status of human immunodeficiency virus type 1 reverse transcriptase on the efficiency of excision of tenofovir” (Antimicrob Agents Chemother, 2007).

A value given as a limit tells only on which side of the number the result lay.

The target of series [1] is T1, Human immunodeficiency virus type 1 reverse transcriptase (Human immunodeficiency virus 1, UniProt Q72547). The series can be described thus: Inhibition of HIV1 reverse transcriptase by steady state nucleotide incorporation assay. The procedure, abridged: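 Steady-state assay with activated calf thymus DNA as template in excess; rates from linear regression of [3H]dNTP incorporation over time; Km and Ki fitted to competitive inhibition equation (constant Vmax) over increasing NRTI concentrations; two-tailed t tests.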

The target in series [2] is Human immunodeficiency virus type 1 reverse transcriptase (Human immunodeficiency virus 1) (UniProt Q72547). The series can be described thus: Ratio of Ki to Km for HIV1 reverse transcriptase by steady state nucleotide incorporation assay. The procedure, abridged:
(§1)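 Steady-state kinetics for WT or 4Y p66/p51 RT on activated calf thymus DNA, with template in excess. Rates come from linear regression of [3H]dNTP incorporation over a time course, with increasing NRTI. Km and Ki are fitted with a competitive inhibition equation (Marquardt-Levenberg); two-tailed t-tests.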

For series [3], the system named is Human immunodeficiency virus type 1 reverse transcriptase (Human immunodeficiency virus 1), Q72547 [M41L,D67N,L210W,T215Y]. Description: Ratio of Ki to Km for HIV1 reverse transcriptase M41L/D67N/L210W/T215Y mutant by steady state nucleotide incorporation assay. An outline of the steps:
as §1

Series [4] has as its system Human immunodeficiency virus 1. Description: Ratio of Ki/Km for HIV1 reverse transcriptase M41L/D67N/L210W/T215Y mutant to Ki/Km for wild-type reverse transcriptase. An outline of the steps: as §1
Series [5] addresses Human immunodeficiency virus type 1 reverse transcriptase (Human immunodeficiency virus 1, UniProt Q72547, D67N/L210W/M41L/T215Y). The series can be described thus: Inhibition of HIV1 reverse transcriptase M41L/D67N/L210W/T215Y mutant by steady state nucleotide incorporation assay. The procedure, abridged: as §1
The test system of series [6] is Human immunodeficiency virus 1. Description: Ratio of Ki for HIV1 reverse transcriptase M41L/D67N/L210W/T215Y mutant to Ki for wild-type reverse transcriptase. An outline of the steps:
as §1

The subject of series [7] is Human immunodeficiency virus type 1 reverse transcriptase (Human immunodeficiency virus 1), Q72547 [M41L,D67N,L210W,T215Y]. Description: Inhibition of HIV1 reverse transcriptase M41L/D67N/L210W/T215Y mutant assessed as dCTP level required to form 80% of binary enzyme complex formation with drug-terminated primer in posttranslocation state by site-specific foot printing assay. An outline of the steps:
(§2)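 Site-specific footprinting uses a radiolabelled template with WT or 4Y p66/p51 RT in pH 7 cacodylate buffer with 6 mM MgCl2. The primer is chain-terminated with 10 μM analogue (20 min, 37°C), then the next nucleotide dCTP is added at varying levels for 10 min at 37°C. Complexes are treated with KOONO and resolved on urea gels. The value is the dCTP level giving 50% or 80% posttranslocated complex; ≥3 experiments.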

The target of series [8] is T1, Human immunodeficiency virus type 1 reverse transcriptase. The series can be described thus: Binding affinity to ternary complex of HIV1 reverse transcriptase with primer/template in presence of dCTP substrate.
The target of series [9] is Human immunodeficiency virus type 1 reverse transcriptase (Human immunodeficiency virus 1) (UniProt Q72547). The series can be described thus: Inhibition of HIV1 reverse transcriptase assessed as dCTP level required to form 80% of binary enzyme complex formation with drug-terminated primer in posttranslocation state by site-specific foot printing assay. An outline of the steps:
as §2

Series [10] has as its system Human immunodeficiency virus type 1 reverse transcriptase (Human immunodeficiency virus 1), Q72547 [M41L,D67N,L210W,T215Y]. Description: Ratio of Kcat/Km for HIV1 reverse transcriptase M41L/D67N/L210W/T215Y mutant in presence of 0.5 uM dCTP to Kcat/Km for reverse transcriptase M41L/D67N/L210W/T215Y mutant in presence of 10 uM dCTP by nucleotide excision activity assay. An outline of the steps:
(§3)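 Purified heterodimeric p66/p51 HIV-1 RT (WT or M41L/D67N/L210W/T215Y). ATP plus a dNTP mix containing the next nucleotide dCTP (0.5 or 10 μM) is then added at 37°C. Excised/rescued product is followed over time on denaturing urea gels. ATP Km and Vmax give kcat/Km; means of ≥3 experiments. Ratios are 4Y/WT or 0.5/10 μM dCTP.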

Series [11] has the same test system. Description: Ratio of Kcat to Km for HIV1 reverse transcriptase M41L/D67N/L210W/T215Y mutant assessed as nucleotide excision activity in presence of 10 uM dCTP. An outline of the steps:
as §3

The subject of series [12] is Human immunodeficiency virus 1. The series can be described thus: Ratio of Kcat/Km for HIV1 reverse transcriptase M41L/D67N/L210W/T215Y mutant to Kcat/Km for wild-type reverse transcriptase assessed as nucleotide excision activity in presence of 0.5 uM dCTP. An outline of the steps:
as §3

For series [13], the target named is Human immunodeficiency virus type 1 reverse transcriptase (Human immunodeficiency virus 1) (UniProt Q72547). The series can be described thus: Ratio of Kcat/Km for HIV1 reverse transcriptase in presence of 0.5 uM dCTP to Kcat/Km for reverse transcriptase in presence of 10 uM dCTP by nucleotide excision activity assay. An outline of the steps: as §3
Series [14] relates to Human immunodeficiency virus 1. The series can be described thus: Ratio of Kcat/Km for HIV1 reverse transcriptase M41L/D67N/L210W/T215Y mutant to Kcat/Km for wild-type reverse transcriptase assessed as nucleotide excision activity in presence of 10 uM dCTP. The procedure, abridged:
as §3

The target of series [15] is Human immunodeficiency virus type 1 reverse transcriptase (Human immunodeficiency virus 1) (UniProt Q72547). The series can be described thus: Ratio of Kcat to Km for HIV1 reverse transcriptase assessed as nucleotide excision activity in presence of 10 uM dCTP. The procedure, abridged:
as §3

Series [16] relates to Human immunodeficiency virus type 1 reverse transcriptase (Human immunodeficiency virus 1), Q72547 [M41L,D67N,L210W,T215Y]. The series can be described thus: Ratio of Kcat to Km for HIV1 reverse transcriptase M41L/D67N/L210W/T215Y mutant assessed as nucleotide excision activity in presence of 0.5 uM dCTP. An outline of the steps: as §3
For series [17] the test system is unchanged. Description: Inhibition of HIV1 reverse transcriptase M41L/D67N/L210W/T215Y mutant assessed as dCTP level required to form 50% of binary enzyme complex formation with drug-terminated primer in posttranslocation state by site-specific foot printing assay. The procedure, abridged: as §2
In series [18] the target is Human immunodeficiency virus type 1 reverse transcriptase (Human immunodeficiency virus 1) (UniProt Q72547). Description: Ratio of Kcat to Km for HIV1 reverse transcriptase assessed as nucleotide excision activity in presence of 0.5 uM dCTP. An outline of the steps: as §3
For series [19] the target is unchanged. Description: Inhibition of HIV1 reverse transcriptase assessed as dCTP level required to form 50% of binary enzyme complex formation with drug-terminated primer in posttranslocation state by site-specific foot printing assay. The procedure, abridged:
as §2

For series [20], the system named is C[C@H](Cn1cnc2c(N)ncnc21)OCP(=O)(O)O. Description: (§4) Activity of HIV1 reverse transcriptase M41L/D67N/L210W/T215Y mutant assessed as nucleotide excision activity in presence of 0.5 uM dCTP. As to conditions: Human immunodeficiency virus 1. The procedure, abridged: as §3
Series [21] relates to Cc1cn([C@H]2C[C@H](N=[N+]=[N-])[C@@H](COP(=O)(O)O)O2)c(=O)[nH]c1=O. Described as §4. The following applies: Human immunodeficiency virus 1. The procedure, abridged: as §3
Series [22] deals with [N-]=[N+]=N[C@H]1C[C@H](n2cnc3c(N)ncnc32)O[C@@H]1COP(=O)(O)O. The description is as §4. The following applies: Human immunodeficiency virus 1. The procedure, abridged:
as §3

The test system of series [23] is C[C@H](Cn1cnc2c(N)ncnc21)OCP(=O)(O)O. Description: (§5) Activity of HIV1 reverse transcriptase M41L/D67N/L210W/T215Y mutant assessed as nucleotide excision activity in presence of 10 uM dCTP. The following applies: Human immunodeficiency virus 1. An outline of the steps:
as §3

The subject of series [24] is Cc1cn([C@H]2C[C@H](N=[N+]=[N-])[C@@H](COP(=O)(O)O)O2)c(=O)[nH]c1=O. The series is described as §5. The following applies: Human immunodeficiency virus 1. An outline of the steps: as §3
The test system of series [25] is [N-]=[N+]=N[C@H]1C[C@H](n2cnc3c(N)ncnc32)O[C@@H]1COP(=O)(O)O. The series is described as §5. The following applies: Human immunodeficiency virus 1. The procedure, abridged:
as §3

On to `C[C@H](Cn1cnc2c(N)ncnc21)OCP(=O)(O)OP(=O)(O)O`, for which the Ki – broadly, a dissociation constant, usually derived from enzyme kinetics or from competition with a known ligand – amounted to 0.21 µM in series [1] and 0.11 µM in series [5]. Moreover, the results for the Ratio in series [2], in series [3] and in [4] were 0.47, 0.19 and 0.4, respectively. For the same compound, the Ratio Ki in series [6] was 0.5.
In the case of `[N-]=[N+]=N[C@H]1C[C@H](n2cnc3c(N)ncnc32)O[C@@H]1COP(=O)(O)OP(=O)(O)OP(=O)(O)OP(=O)(O)O`, the results for the Ki in series [1] and in [5] were 0.23 µM and 0.15 µM, respectively. Moreover, the Ratio in series [2] is 0.51; in series [3], 0.26; in series [4] it was 0.5. Moreover, the Ratio Ki in series [6] was found to be 0.65.
In the case of `Nc1ncnc2c1ncn2[C@H]1CC[C@@H](COP(=O)(O)O)O1`, the Activity in series [7] came to 0.3 µM; in series [9] it was 0.2 µM. In addition, in series [8], the Kd (usually a measure of binding affinity in units of concentration) is 0.1 µM.
As for `Cc1cn([C@H]2C[C@H](N=[N+]=[N-])[C@@H](COP(=O)(O)OP(=O)(O)OP(=O)(O)O)O2)c(=O)[nH]c1=O`, the values for the Ratio in series [2], in series [3] and in series [4] were 0.09, 0.09 and 1, respectively. For the same compound, the Ratio Ki in series [6] came to 1.2.
As for `[N-]=[N+]=N[C@H]1C[C@H](n2cnc3c(N)ncnc32)O[C@@H]1COP(=O)(O)O`, the Ratio in [10] is 1.3; in series [11], 1.2; in [12], 3.3; in [13], 1.3; in [14] it was 3.2; in series [15] it was 0.37. The Ratio was 1.6 in series [16] and 0.49 in series [18]. For the same compound, the Activity is more than 100 µM in [7], 100 µM in series [9], 27 µM in [17] and 10 µM in series [19].
In the case of `Cc1cn([C@H]2C[C@H](N=[N+]=[N-])[C@@H](COP(=O)(O)O)O2)c(=O)[nH]c1=O` [AZIDOTHYMIDINE MONOPHOSPHATE], the Ratio in series [10] came out at 1.2; in [11] it was 1.08; in [12], 6.8; in [13], 1.2; in series [14], 6.8; in series [15] it was 0.16. The Ratio in [16] was 1.3; in [18], 0.19. Besides, the Activity in [7] is 50 µM; in series [9] it was 31 µM; in [17], 8 µM; in series [19], 8 µM. In series [8], the Kd came to 24.9 µM.
As for `Nc1ncnc2c1ncn2[C@H]1CC[C@@H](COP(=O)(O)OP(=O)(O)OP(=O)(O)O)O1` [DDA-TRIPHOSPHATE], the Ki in [1] stood at 0.09 µM; in [5], 0.05 µM. Moreover, the results for the Ratio in [2], in [3] and in series [4] were 0.2, 0.09 and 0.5, respectively. The Ratio Ki in [6] came out at 0.6.
On to `C[C@H](Cn1cnc2c(N)ncnc21)OCP(=O)(O)O` [TENOFOVIR ANHYDROUS], for which the Ratio in series [10] came to 5.7; in series [11], 2.9; in [12], 14.9; in [13], 7.3; in [14], 19.3; in [15], 0.15. The Ratio in series [16] came out at 16.4; in series [4] it was 0.4; in series [18], 1.1. Further, the Activity in [7] amounted to 2 µM; in series [9], 3 µM; in series [17], 0.3 µM; in series [19], 0.1 µM. Moreover, in series [8], the Kd is 3.2 µM.
Consider `Cc1cn([C@H]2C[C@H](N=[N+]=[N-])[C@@H](CO[P@](=O)(O)O[P@](=O)(O)OP(=O)(O)O)O2)c(=O)[nH]c1=O` [ZIDOVUDINE TRIPHOSPHATE], for which the Ki in series [1] is 0.041 µM; in series [5] it was 0.047 µM.
For “Human immunodeficiency virus type 1 reverse transcriptase (Human immunodeficiency virus 1) (from UniProt Q72547) M41L,D67N,L210W,T215Y”, the Km – broadly, the concentration of substrate that gives half-maximal velocity – was determined as 590 µM in series [20]; 1400 µM in series [21]; 2000 µM in [22]; 960 µM in [23]; 1200 µM in [24]; 2000 µM in series [25]. For the same compound, the kcat in series [20] is 9.7 ×10⁻³ /min; in series [21], 1.8 ×10⁻³ /min; in series [22] it was 3.2 ×10⁻³ /min; in [23] it was 2.8 ×10⁻³ /min; in [24], 1.3 ×10⁻³ /min; in [25], 2.4 ×10⁻³ /min.
